Active and inactive are the calls of the source. The rule behind the calls is not given here.
Legend:
[1] = target: T1, N-terminal Xaa-Pro-Lys N-methyltransferase 1 (Homo sapiens) (UniProt Q9BV86); test: Competitive inhibition of recombinant human full-length His6-tagged NTMT1 (1 to 222 residues) expressed in Escherichia coli BL21-CodonPlus(DE3)-RIL competent cells pre-incubated for 10 mins in presence of fixed SAM and SAHH before varying levels of RCC1-6 addition and measured after 15 mins by fluorescence based SAHH-coupled assay; conditions: time 25.0 min
T1 sequence (whole entry): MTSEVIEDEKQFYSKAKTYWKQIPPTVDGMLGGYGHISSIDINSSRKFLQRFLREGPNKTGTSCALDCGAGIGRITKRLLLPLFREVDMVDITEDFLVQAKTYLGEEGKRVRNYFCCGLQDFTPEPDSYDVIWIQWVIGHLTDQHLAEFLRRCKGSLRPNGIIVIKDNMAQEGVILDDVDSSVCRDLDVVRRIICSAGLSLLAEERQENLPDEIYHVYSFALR
Outline: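 After 10 min at 37 °C, started with RCC1-6 at 0.5, 1, 1.5, 2, 4 or 8 µM. Read Ex 370/Em 500 nm for 15 min at 37 °C. Triplicate IC50 at each level plotted against [RCC1-6]/Km.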

[2] = species on record: Homo sapiens; test: Selectivity for human NTMT1 over human DNMT1 at 100 uM
Outline: (§1)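 Panel of 41 PKMTs, PRMTs, DNMTs and NTMT1/2, tested at 100 µM compound in duplicate (n=2).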

[3] = species on record: Homo sapiens; test: Selectivity for human NTMT1 over human DNMT3b/3L at 100 uM; outline: as §1
[4] = species on record: Homo sapiens; test: Selectivity for human NTMT1 over human NSD3 at 100 uM; outline: as §1
[5] = species on record: Homo sapiens; test: Selectivity for human NTMT1 over human PRDMT5/MEP50 complex at 100 uM; outline: as §1
[6] = species on record: Homo sapiens; test: Selectivity for human NTMT1 over human SUV39H1 at 100 uM
Outline: (§2)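 Single-point panel screen against 41 PKMTs, PRMTs, DNMTs and NTMT1/2. Each compound was tested at 100 µM, in duplicate (n=2).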

[7] = species on record: Homo sapiens; test: Selectivity for human NTMT2 over human PRDMT1 at 100 uM; outline: as §2
[8] = species on record: Homo sapiens; test: Selectivity for human NTMT2 over human PRDMT3 at 100 uM; outline: as §2
[9] = species on record: Homo sapiens; test: Selectivity for human NTMT2 over human PRDMT5 at 100 uM; outline: as §2
[10] = species on record: Homo sapiens; test: Selectivity for human NTMT2 over human SMYD2 at 100 uM; outline: as §2

Question: What does the source list for N=C(N)NCCC[C@H](NC(=O)[C@H](CCCCN)NC(=O)[C@@H]1CCCN1C(=O)Cc1ccc(O)cc1)C(N)=O?
Answer: inhibition [1]: Active; Selectivity ratio [2]: > 100; Selectivity ratio [3]: > 100; Selectivity ratio [4]: > 100; Selectivity ratio [5]: > 100; Selectivity ratio [6]: > 100; Selectivity ratio [7]: > 100; Selectivity ratio [8]: > 100; Selectivity ratio [9]: > 100; Selectivity ratio [10]: > 100
